Active and inactive are the calls of the source. The rule behind the calls is not given here.
How the values were obtained:
RAW264.7 [1] = experiment: Cytotoxicity against mouse RAW264.7 cells by MTT assay; type: cell-based
MCF7 = experiment: Cytotoxicity against human MCF7 cells by MTT assay; type: functional, cell-based
RAW264.7 [2] = experiment: Antiinflammatory activity against mouse RAW264.7 cells assessed as inhibition of LPS-induced nitric oxide production measured after 24 hrs; type: functional, cell-based; conditions: RAW264.7, 24 h
Outline: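 RAW264.7 cells seeded at 5 × 10^4 per well and grown 24 h, then given LPS (1 μg/mL) together with graded compound concentrations (DMSO stocks) for 24 h. NO in the medium was read with nitric oxide detection reagents I and II, measuring absorbance at 540 nm. IC50 came from normalized response–variable slope curve fits, mean of n = 3.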

HeLa = experiment: Cytotoxicity against human HeLa cells by MTT assay; type: functional, cell-based
HepG2 = experiment: Cytotoxicity against human HepG2 cells by MTT assay; type: functional, cell-based

IC50 (RAW264.7 [2]) | SMILES | IC50 (RAW264.7 [1]) | Activity (MCF7) | Activity (HeLa) | Activity (HepG2)
22 µM | C/C=C/CCC(=O)C1=C(O)[C@@]2(C)[C@H]3\C(=C(O)/C=C/C=C/CO)C(=O)C(C)=C(O)[C@@]3(C)O[C@@]2(O)[C@@](C)(O)C1 | > 50 µM | inactive | inactive | inactive
5.9 µM | C/C=C/C=C/C(O)=C1/C(=O)C(C)=C(O)[C@@]2(C)O[C@@]3(O)[C@@](C)(O)CC(C(=O)CC/C=C/C)=C(O)[C@@]3(C)[C@@H]12 | > 50 µM | inactive | inactive | inactive
0.94 µM | Cc1cc(C(=O)CC/C=C/CO)c(O)cc1O | > 50 µM | inactive | inactive | inactive
> 50 µM | Cc1cc(C(=O)CCC(=O)O)c(O)c(C)c1O | > 50 µM | inactive | inactive | inactive
> 50 µM | Cc1c(O)ccc(C(=O)C[C@@H]2CC[C@H]([C@H](C)O)O2)c1O | > 50 µM | inactive | inactive | inactive
22 µM | C/C=C/C=C/C(O)=C1\C(=O)C(C)=C(O)[C@@]2(C)O[C@@]3(O)[C@@](C)(O)CC4=C(O[C@@H](/C=C/C)CC4=O)[C@@]3(C)[C@@H]12 | > 50 µM | inactive | inactive | inactive
8.5 µM | Cc1cc2c(c(C)c1O)O[C@H](/C=C/CO)CC2=O | > 50 µM | inactive | inactive | inactive
> 50 µM | Cc1cc(C(=O)CC/C=C/C(=O)O)c(O)cc1O | > 50 µM | inactive | inactive | inactive
14 µM | C/C=C/CCC(=O)c1cc(C)c(O)cc1O [SOHIRNONE A] | > 50 µM | inactive | inactive | inactive
13 µM | C/C=C/CCCc1cc(C)c(O)cc1O | > 50 µM | inactive | inactive | inactive
6.8 µM | Cc1cc(C(=O)/C=C/C=C/CO)c(O)c(C)c1O | > 50 µM | inactive | inactive | inactive
41 µM | COc1ccc2c(c1)c(CC(=O)O)c(C)n2C(=O)c1ccc(Cl)cc1 [INDOMETHACIN] | > 50 µM |  |  | 
> 50 µM | Cc1cc(C(=O)CCCCCO)c(O)cc1O | > 50 µM | inactive | inactive | inactive
> 50 µM | CC1=C(O)[C@@]2(C)O[C@@]3(O)[C@@](C)(O)C\C(=C(O)/C=C/C=C/CO)C(=O)[C@@]3(C)[C@H]2\C(=C(O)/C=C/C=C/CO)C1=O | > 50 µM | inactive | inactive | inactive
> 50 µM | Cc1cc(C(=O)CCC(=O)O)c(O)cc1O | > 50 µM | inactive | inactive | inactive
3.3 µM | C/C=C/C=C/C(=O)c1c(O)c(C)cc(C)c1O | > 50 µM | inactive | inactive | inactive
> 50 µM | C/C=C/C=C/C(O)=C1/C(=O)[C@]2(C)C(=O)[C@@](C)(O)[C@H]1[C@@H]1CC(=O)N(C)[C@@H]12 | > 50 µM | inactive | inactive | inactive
2.9 µM | Cc1cc(C(=O)CC/C=C/CO)c(O)c(C)c1O | > 50 µM | inactive | inactive | inactive
32 µM | C/C=C/C=C/C(O)=C1\C(=O)C(C)=C(O)[C@@]2(C)O[C@@]3(O)[C@@](C)(O)CC4=C(O[C@H](/C=C/C)CC4=O)[C@@]3(C)[C@@H]12 | > 50 µM | inactive | inactive | inactive
24 µM | CC1=C(O)[C@@]2(C)O[C@@]3(O)[C@@](C)(O)CC(C(=O)CC/C=C/CO)=C(O)[C@@]3(C)[C@H]2\C(=C(O)/C=C/C=C/CO)C1=O | > 50 µM | inactive | inactive | inactive
9.9 µM | C/C=C/C=C/C(O)=C1\C[C@](C)(O)[C@]2(O)O[C@]3(C)C(O)=C(C)C(=O)/C(=C(O)/C=C/C=C/C)[C@@H]3[C@]2(C)C1=O | > 50 µM | inactive | inactive | inactive
12 µM | C/C=C/[C@@H](O)CC(=O)c1cc(C)c(O)cc1O | > 50 µM | inactive | inactive | inactive
38 µM | Cc1cc2c(c(C)c1O)O[C@H](CCCO)CC2=O | > 50 µM | inactive | inactive | inactive
6.1 µM | C/C=C/C=C/C(O)=C1\C[C@](C)(O)[C@]2(O)O[C@]3(C)C(O)=C(C)C(=O)/C(=C(O)/C=C/C=C/CO)[C@@H]3[C@]2(C)C1=O | > 50 µM | inactive | inactive | inactive
6.1 µM | Cc1c(O)c(O)cc(C(=O)CC/C=C/CO)c1O | > 50 µM | inactive | inactive | inactive

— ChEMBL document CHEMBL4480465, “Anti-inflammatory Mono- and Dimeric Sorbicillinoids from the Marine-Derived Fungus Trichoderma reesei 4670” (J Nat Prod, 2019)
